Experiments:
MS2 coat protein [1] = experiment: apparent Kd, MS2 coat protein; higher = weaker binding; RNA-MaP array
In short: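 In Tris-HCl pH 7.5 buffer with KCl, MgCl2, BSA, DTT, tRNA and Tween20, with or without input ligand, fluorescently labeled MS2 coat protein at 1.5 nM to 3 μM was incubated at room temperature with designed RNAs. The RNAs had been transcribed on an Illumina sequencing chip from sequenced DNA templates, and incubation ran 0.8–1.5 h at the lowest to 10–20 min at the highest concentrations. Apparent Kd is the median of binding-curve fits for individual clusters. Designs measured on fewer than 10 clusters were excluded.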

MS2 coat protein [2] = experiment: apparent Kd, MS2 coat protein; higher = weaker binding; RNA-MaP array; FMN 200 µM where present
In short: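 Apparent Kd: the median of filtered binding-curve fits from single clusters. Designs were transcribed on Illumina sequencing-chip clusters by stalled E. coli RNA polymerase and titrated with SNAP-549-labelled MS2 coat protein from 0.7 or 1.5 nM, doubling to 3 µM, in 100 mM Tris-HCl pH 7.5, 80 mM KCl, 4 mM MgCl2, BSA, DTT, yeast tRNA and Tween-20. Each series ran without and then with constant ligand, and green signal was normalised to red-channel RNA signal and control-cluster median Fmax.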

[3] = designed as: ON switch for flavin mononucleotide, no ligand
[4] = ligand present: flavin mononucleotide, designed as: ON switch for flavin mononucleotide
[5] = designed as: OFF switch for flavin mononucleotide, no ligand
[6] = ligand present: flavin mononucleotide, designed as: OFF switch for flavin mononucleotide
[7] = designed as: OFF switch for tryptophan, no ligand
[8] = ligand present: tryptophan, designed as: OFF switch for tryptophan

## UCGAGUGGGCAGAAGGUGUCGGACUAUACAUGAGGAUCACCCAUGUGGAAACCUCCCGGUUUGAACAAGGAUAUGCCUCGUAAA
MS2 coat protein [1]; [3]
  apparent Kd: 95.6 nM
MS2 coat protein [1]; [4]
  apparent Kd: 71.4 nM

## GGAUUGAUAGGAUAUACAUAGAUGUAGGAGCCUUCACUCCCACAUGAGGAUCACCCAUGUAGAAGGAUCAGUAA
MS2 coat protein [1]; [5]
  apparent Kd: 12.1 nM
MS2 coat protein [1]; [6]
  apparent Kd: 23.6 nM

## CGCCCGAAAGGAUAUACAUGAGGAUCACCCAUGUUUCUAGCAAAAUGACCCUCAAUUCGUAGAAGGUUCCGAGU
MS2 coat protein [1]; [5]
  apparent Kd: 32.6 nM
MS2 coat protein [1]; [6]
  apparent Kd: 36.1 nM

## UCGACAUCAGGAUAUACGAUGGAGUAGUUACGAGUAUCACGACAUGAGGAUCACCCAUGUAGAAGGGAUCGUCC
MS2 coat protein [1]; [5]
  apparent Kd: 21.4 nM
MS2 coat protein [1]; [6]
  apparent Kd: 17.7 nM

## GUACCUCAAGGAUAUGCCCGAUCUUACAUGAGGAUCACCCAUGUUGGCUCAGGGCUUAGGGCAGAAGGUGAGAAGU
MS2 coat protein [1]; [5]
  apparent Kd: 6.38 nM
MS2 coat protein [1]; [6]
  apparent Kd: 7.52 nM

## CUUGUACAUGAGGAUCACCCAUGUGUCCGUAUCAAAGGAUAUAGCAUAUUCGCAGUGGUGCUAGAAGGUUGUAUAC
MS2 coat protein [1]; [3]
  apparent Kd: 20.9 nM
MS2 coat protein [1]; [4]
  apparent Kd: 10.5 nM

## GGAGUGUGAGGAUAUGACGCGCCAGGCACACUUGAAUGCGCUCAGAAGGCACAUGAGGAUCACCCAUGUAAGCA
MS2 coat protein [1]; [5]
  apparent Kd: 8.29 nM
MS2 coat protein [1]; [6]
  apparent Kd: 13.3 nM

## GCCAAAAUACCCGAUACCAGUAUUAAUAGCACAACCUCACACAUGAGGAUCACCCAUGUAUACCCUUGGCAGCGGCCUAACAUAA
MS2 coat protein [1]; designed as: OFF switch for theophylline, no ligand
  apparent Kd: 36.9 nM
MS2 coat protein [1]; ligand present: theophylline, designed as: OFF switch for theophylline
  apparent Kd: 102 nM

## AAUACACAUGAGGAUCACCCAUGUAAGGAUAUCAAGCAUCAAACAUUAGAGUGAGGAGUGAGAAGGUACAUCAC
MS2 coat protein [1]; [5]
  apparent Kd: 20.1 nM
MS2 coat protein [1]; [6]
  apparent Kd: 16.3 nM

## ACAAGGAGUCAAGGAUAUGAUAGAAGUUACACAUGAGGAUCACCCAUGUUUCUCCGGUGUCAGAAUCAGAAGGUGAGUAUGCAU
MS2 coat protein [1]; [5]
  apparent Kd: 85.2 nM
MS2 coat protein [1]; [6]
  apparent Kd: 74.7 nM

## ACGAGAGCCCAGAAGGACACGGGAUACUCACAAGCAUUCUGGACAUGAGGAUCACCCAUGUGUAUGUAGGAUAUGGGAGUUGCG
MS2 coat protein [1]; [3]
  apparent Kd: 31 nM
MS2 coat protein [1]; [4]
  apparent Kd: 15.2 nM

## GUACCGUAAACGGCCGCCACUGACAUGAGGAUCACCCAUGUGCUGGUGGUGCACAACCUCAGGUUCAGGACCGGGUUUCCGAGCU
MS2 coat protein [1]; [7]
  apparent Kd: 25.1 nM
MS2 coat protein [1]; [8]
  apparent Kd: 55 nM

## GGAAUCGGAUUAGAGGAUAUCGAUCUGUUAACAUGAGGAUCACCCAUGUGGACGCUUCAUUCGAACGAGAAGGCUAGAUGGACACC
MS2 coat protein [1]; [3]
  apparent Kd: 23.8 nM
MS2 coat protein [1]; [4]
  apparent Kd: 16.8 nM

## ACUUCAGAUACAGGAUAUAGCGUAACAUGAGGAUCACCCAUGUCUUGAUGCCUCUGUCGCGACGACUAGAAGGGUAAGCUUUGA
MS2 coat protein [1]; [5]
  apparent Kd: 91.6 nM
MS2 coat protein [1]; [6]
  apparent Kd: 86.7 nM

## ACUUACGGAAAGAAGGAGGGACAGUCACGGCGGGCGGACCACAUGAGGAUCACCCAUGUGCGAGCCUAGGAUAUUUAGGGUAGC
MS2 coat protein [1]; [5]
  apparent Kd: 7.19 nM
MS2 coat protein [1]; [6]
  apparent Kd: 7.23 nM

## ACCGUGUCAGGAUAUCGGGUAUUCUUCCGUAUAAUACCAGCCGAGAAGGGACAUGAGGAUCACCCAUGUGGACA
MS2 coat protein [1]; [5]
  apparent Kd: 33.2 nM
MS2 coat protein [1]; [6]
  apparent Kd: 57.8 nM

## CAAAAUGCGGCGGCCGCCACUCAGCUCCGUGUGGUUGGUCAUCUUAACAUGAGGAUCACCCAUGUGAGGACCGGGCCAGCGAGUG
MS2 coat protein [1]; [7]
  apparent Kd: 13.5 nM
MS2 coat protein [1]; [8]
  apparent Kd: 13.9 nM

## GUAAAACUGUAAGGAUAUGAUGAACUUUAACCCUCAGAAGGAACACCACAUGAGGAUCACCCAUGUUAGGAAAGCAACUUGUUG
MS2 coat protein [1]; [3]
  apparent Kd: 14.1 nM
MS2 coat protein [1]; [4]
  apparent Kd: 13.8 nM

## AGGAGGCAUAAGAAGGGUACAUGUAUUGGGUGUACAGGAUAUUACAGGUGCCGCACAUGAGGAUCACCCAUGUUAUCAUUGUGC
MS2 coat protein [1]; [5]
  apparent Kd: 39 nM
MS2 coat protein [1]; [6]
  apparent Kd: 34 nM

## UACUCACAUGAGGAUCACCCAUGUUGUCUCAAGAUAGGAUAUGACUGGCUAUGCAUCGGUUCAGAAGGAUCUUCUA
MS2 coat protein [1]; [3]
  apparent Kd: 19.7 nM
MS2 coat protein [1]; [4]
  apparent Kd: 11.3 nM

## GGAAAUCAUGUAGGAUAUGCAUGGCGAAGCUACGCAGAAGGACAUGAGGAUCACCCAUGUUAUAGCGUUCGAGAAAGGAUGCAA
MS2 coat protein [2]; [5]
  apparent Kd: 20.1 nM
MS2 coat protein [2]; [6]
  apparent Kd: 87.9 nM

## GUCCGGAGGGAGAAGGGCUAGGAGGUCCAGCUUAUGUGUGUUGCAACAUGAGGAUCACCCAUGUAGCAGGAUAUCCCUUGUACA
MS2 coat protein [2]; [5]
  apparent Kd: 52.1 nM
MS2 coat protein [2]; [6]
  apparent Kd: 219 nM

## CCGGAAGUACAGGAUAUCGUAUCGGAAACGAUACGAGAAGGGUAUACAUGAGGAUCACCCAUGUGUCCUACCGG
MS2 coat protein [2]; [5]
  apparent Kd: 28.7 nM
MS2 coat protein [2]; [6]
  apparent Kd: 27.9 nM

## UUAAUUCUGAUUCUUGAAAUACAUGAGGAUCACCCAUGUUCACAGGAUAUUGAUUAUGUUAGUAACAAGAAGGGUGUAACAUAU
MS2 coat protein [2]; [5]
  apparent Kd: 30.6 nM
MS2 coat protein [2]; [6]
  apparent Kd: 85.6 nM

## UUAAUCUAUACAGGAUAUCCAUACGCUGCAUACGGAGAAGGGUAACAAUCAUGAGGACAUGAGGAUCACCCAUGUUCUGAGCAU
MS2 coat protein [2]; [3]
  apparent Kd: 11.7 nM
MS2 coat protein [2]; [4]
  apparent Kd: 10.7 nM

## CAGUGCAAUGUAGGAUAUGCUCAGGAAUACUGAGCAGAAGGACAUGAGGAUCACCCAUGUACUAUGAAAGAUAAUAAAGCACUG
MS2 coat protein [2]; [5]
  apparent Kd: 13.5 nM
MS2 coat protein [2]; [6]
  apparent Kd: 18.2 nM

Source: the EternaBench riboswitch data
